The text below walks through data of ChEMBL document CHEMBL3352450, “Indazole-type alkaloids from Nigella sativa seeds exhibit antihyperglycemic effects via AMPK activation in vitro” (J Nat Prod, 2014).

Series [1] deals with HepG2. The series can be described thus: Increase in glucose consumption in human HepG2 cells grown under low-glucose medium assessed as reduction in glucose levels at 1 mM incubated for 7 hrs by glucose assay. In kind it is functional. Details: scale not given: the % may be the effect or the level left. Summed up:
(§1)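 HepG2 cells (kept in high-glucose DMEM with 10% FBS) were seeded at 4.0 × 10^4 cells/well for 8 h. They were then held overnight in low-glucose ([…]) medium with 2 mM glutamine and 1% FBS. Treatment lasted 7 h in that medium, with DMSO stocks and 0.1% DMSO as solvent control. Medium glucose was read by colorimetric kit at 490 nm, with 3 replicates, as mean ± SD.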

Series [2] relates to HepG2. The series can be described thus: Increase in glucose consumption in human HepG2 cells grown under low-glucose medium assessed as reduction in glucose levels at 25 uM incubated for 7 hrs by glucose assay. In kind it is functional. Set-up: scale not given: the % may be the effect or the level left. Summed up: as §1
For series [3], the system named is HepG2. The series can be described thus: Toxicity against human HepG2 cells at 100 uM. The note with it: hepg2, 100 µM. Type of series: cell-based.
Series [4] addresses AMP-activated protein kinase, AMPK (Homo sapiens) (UniProt P54646+O43741+P54619+Q9UGJ0+Q9Y478+Q13131+Q9UGI9). The series can be described thus: Increase in AMPK phosphorylation in human HepG2 cells at 25 to 100 uM incubated for 24 hrs by Western blotting method. Type of series: cell-based. Summed up:
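HepG2 cells were grown in 6-well plates for 8 h, then held overnight in low-glucose medium and treated for 24 h. Lysis was in RIPA buffer with BCA protein assay. 20 μg/lane was run on 8% SDS-PAGE and blotted to PVDF, blocked in 5% milk, and probed overnight for p-AMPK (Thr172), AMPK and β-actin. HRP secondary was applied for 1 h, with ECL detection on film.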
On the technique in general: Immunoblotting shows a protein as a band on a membrane.

Consider `CN(C)C(=N)NC(=N)N` [METFORMIN], for which, in the series on HepG2 [1], the Activity is listed as 24%.

Consider `Cc1cc(O)c2c[n+]3n(c2c1)CCCC3`, for which the Activity in the series with HepG2 [2] is 8%; in the series on HepG2 [3], “Non-toxic”.

Take `C[C@@]1(O)CC(=O)c2c(n3[n+](c2-c2ccc(O)cc2)CCCC3)C1`: the figures for the Activity in the series on HepG2 [2] and with HepG2 [3] were 8% and “Non-toxic”, respectively.

Turning to `Cc1cc(O)c2c(-c3ccc(O)cc3)[n+]3n(c2c1)CCCC3`, the Activity was 8% with HepG2 [2] and “Non-toxic” with HepG2 [3].

Regarding `COc1cc(C)cc2c1c(-c1ccc(O[C@@H]3O[C@H](CO)[C@@H](O)[C@H](O)[C@H]3O)cc1)[n+]1n2CCCC1`, the Activity in the series on HepG2 [2] is 29%; in series [4], “Dose-dependent effect”; in the series on HepG2 [3] it was “Non-toxic”.

For `COc1cc(C)cc2c1c[n+]1n2CCCC1`, the Activity in the series with HepG2 [2] was 8%; in series [4] it was “Dose-dependent effect”; with HepG2 [3], “Non-toxic”.

With `COc1cc(C)cc2c1c(-c1ccc(O)cc1)[n+]1n2CCCC1`, the Activity in the series on HepG2 [2] was 8%; in the series with HepG2 [3] it was “Non-toxic”.
